Laboratory results published in ChEMBL document CHEMBL1157474, “[11C]cyclopropyl-FLB 457: a PET radioligand for low densities of dopamine D2 receptors” (Bioorg Med Chem, 2008).
Values belong to the compound of their own block, whether it stands above or below them.

How the values were obtained:
[1] = Ratio of drug uptake in cerebellum to frontal cortex in iv dosed cynomolgus monkey by PET; assay type: ADME, organism-based, Macaca fascicularis; conditions: in vivo
[2] = Ratio of drug uptake in cerebellum to thalamus in iv dosed cynomolgus monkey by PET; assay type: ADME, organism-based, Macaca fascicularis; conditions: in vivo
[3] = Ratio of drug uptake in cerebellum to caudate nucleus in iv dosed cynomolgus monkey after 84 mins by PET; assay type: ADME, organism-based, Macaca fascicularis; conditions: in vivo, 1.4 h
Outline: (§1)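 Baseline PET in ketamine/xylazine-anaesthetized cynomolgus monkeys after i.v. bolus of 56.2 ± 0.2 MBq tracer, scanned to 93 min. Regional radioactivity expressed as %SUV; region-to-cerebellum ratios taken at 84 min, cerebellum serving as reference region for free plus non-specific binding.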

[4] = Ratio of drug uptake in cerebellum to parietal cortex in iv dosed cynomolgus monkey by PET; assay type: ADME, organism-based, Macaca fascicularis; conditions: in vivo
[5] = Protein binding in cynomolgus monkey plasma at 10 MBq; assay type: ADME, cell-free, Macaca fascicularis; conditions: read-out: PPB (converted)
Outline: (§2)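 Monkey plasma (baseline or after raclopride pretreatment) mixed with tracer (~10 MBq) for 10 min at room temperature, then ultrafiltered (YM-30 membrane) by centrifugation; filtrate counted versus incubate. Duplicates; corrected for membrane binding using 0.9% NaCl controls.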

[6] = Ratio of drug uptake in cerebellum to pallidum in iv dosed cynomolgus monkey after 84 mins by PET; assay type: ADME, organism-based, Macaca fascicularis; conditions: in vivo, 1.4 h; outline: as §1
[7] = Ratio of drug uptake in cerebellum to putamen in iv dosed cynomolgus monkey after 84 mins by PET; assay type: ADME, organism-based, Macaca fascicularis; conditions: in vivo, 1.4 h; outline: as §1
[8] = Ratio of drug uptake in cerebellum to temporal cortex in iv dosed cynomolgus monkey by PET; assay type: ADME, organism-based, Macaca fascicularis; conditions: in vivo
[9] = Protein binding in cynomolgus monkey plasma at 10 MBq in presence of raclopride; assay type: ADME, cell-free, Macaca fascicularis; conditions: read-out: PPB (converted); outline: as §2
[10] = Lipophilicity, log D at pH 7.4 by shake flask method; assay type: physicochemical; conditions: buffer
Outline: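 Shake-flask logD at pH 7.4: tracer in 1-octanol/phosphate buffer (pH 7.4), shaken 3 min; buffer replaced and repeated. Four octanol portions re-extracted with buffer (vortex 2 min, centrifuge 4 min at 2000 x g); both layers counted; D = octanol cpm/mL over buffer cpm/mL.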

[11] = Metabolic stability in cynomolgus monkey plasma after 45 mins; assay type: ADME, cell-free, Macaca fascicularis; conditions: read-out: Stability
Outline: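 Monkey femoral vein blood drawn at 4, 15, 30, 45 min post-injection; plasma deproteinized with acetonitrile, centrifuged at 2000 x g, supernatant run on reverse-phase C18 radio-HPLC with acetonitrile/0.01 M phosphoric acid gradient, 6 mL/min; parent fraction versus polar metabolites; recovery checked by NaI well counting.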

[12] = Ratio of drug uptake in occipital cortex to cerebellum in iv dosed cynomolgus monkey by PET; conditions: in vivo
[13] = system: Brain; test: Drug uptake in iv dosed cynomolgus monkey brain after 7.5 mins by PET; assay type: ADME, organism-based, Macaca fascicularis; conditions: in vivo, 0.125 h
Outline: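 Ketamine/xylazine-anaesthetized cynomolgus monkeys given 56.2 ± 0.2 MBq [11C] tracer i.v. bolus over 5 sec into sural vein; 3D PET to 93 min. Whole-brain %ID = whole-brain ROI radioactivity concentration × ROI volume (~65 mL) / injected radioactivity × 100, plotted versus time; brain activity assumed unchanged radioligand.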

[14] = molecular target: D(2) dopamine receptor (Homo sapiens, UniProt P14416); test: Binding affinity to dopamine D2 receptor
[15] = system: Macaca fascicularis; test: Binding affinity to dopamine D3 receptor in iv dosed cynomolgus monkey brain cerebellum pretreated with raclopride by PET; assay type: organism-based; conditions: tested as the 11C-labelled form
[16] = system: Macaca fascicularis; test: Binding affinity to dopamine D2 receptor in iv dosed cynomolgus monkey brain cerebellum pretreated with raclopride by PET; assay type: organism-based; conditions: tested as the 11C-labelled form

Sequence of D(2) dopamine receptor (P14416 whole entry): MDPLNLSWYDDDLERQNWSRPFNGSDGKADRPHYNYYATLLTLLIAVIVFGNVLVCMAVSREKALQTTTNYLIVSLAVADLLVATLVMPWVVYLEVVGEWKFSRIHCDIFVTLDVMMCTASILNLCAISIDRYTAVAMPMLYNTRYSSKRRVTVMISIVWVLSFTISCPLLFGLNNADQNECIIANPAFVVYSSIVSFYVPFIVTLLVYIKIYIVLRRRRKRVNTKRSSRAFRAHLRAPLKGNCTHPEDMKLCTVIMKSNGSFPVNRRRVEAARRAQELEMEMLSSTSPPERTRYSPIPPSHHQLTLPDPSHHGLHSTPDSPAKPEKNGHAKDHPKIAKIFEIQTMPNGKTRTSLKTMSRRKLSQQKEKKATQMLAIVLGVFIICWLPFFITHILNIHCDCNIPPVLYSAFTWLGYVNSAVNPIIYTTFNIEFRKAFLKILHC

- Ratio [1]: 3.24
- Ratio [2]: 3.7
- Ratio [3]: 6.6
- Ratio [4]: 2.98
- fraction unbound at 10 MBq [5]: 0.68
- Ratio [6]: 5.4
- Ratio [7]: 7.61
- Ratio [8]: 2.59
- fraction unbound at 10 MBq [9]: 0.64
- logD [10]: 1.82
- remaining at 0.75 h [11]: 60%
- Ratio [12]: 2.08
- Drug uptake [13]: 4.4 %ID
Structure (SMILES): COc1cc(Br)cc(C(=O)NC[C@@H]2CCCN2CC2CC2)c1O[11CH3]

- Ki [14]: 3 pM
Structure (SMILES): CCN1CCC[C@H]1CNC(=O)c1cc(Br)cc(OC)c1OC

- Activity [15]: 50%
- Activity [16]: 50%
Structure (SMILES): COc1cc(Br)cc(C(=O)NC[C@@H]2CCCN2CC2CC2)c1OC

- logD [10]: 1.33
Structure (SMILES): CCN1CCC[C@H]1CNC(=O)c1cc(Br)cc(OC)c1O[11CH3]
